In data set [1] the test system is Human alphaherpesvirus 3. The experiment in a line: Antiviral activity against wild type Varicella-zoster virus Oka infected in human HEL cells assessed as reduction of viral plaque formation after 5 days. Particulars: Human alphaherpesvirus 3, strain Oka vaccine, 120 h. The class given is functional, organism-based. Put shortly:
(§1)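 Confluent HEL cells were inoculated with 20 PFU per well. After 2 h, residual virus was removed and compound dilutions were added, in duplicate.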

In the next data set the test system is Vaccinia virus. The data set can be described thus: Antiviral activity against Vaccinia virus infected in human HEL cells assessed as inhibition of virus-induced cytopathicity. Type of data set: functional, organism-based. The following applies: Orthopoxvirus vaccinia. In general terms: Damage to the host cells serves as the signal in cytopathic effect assays.

A short description of data set [2]: Cytotoxicity against African green monkey Vero cells assessed as concentration required to cause microscopically visible alternation of cell morphology. The following applies: chlorocebus sabaeus. The class given is cell-based. Put shortly: (§2)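 Confluent cultures (MDCK nearly confluent) exposed to 5-fold serial compound dilutions alongside the antiviral assays. MCC is the lowest concentration producing a microscopically visible change in cell morphology.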

In data set [3] the test system is Human betaherpesvirus 5. The experiment in a line: Antiviral activity against human cytomegalovirus Davis infected in human HEL cells assessed as inhibition of virus-induced cytopathicity after 7 days by Giemsa staining-based microscopic analysis. Type of data set: functional, organism-based. The following applies: Human betaherpesvirus 5, Davis, 168 h. Put shortly: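 Confluent HEL fibroblasts were infected with 100 PFU per well. After 2 h, residual virus was removed and compound-containing medium was added, in duplicate. At 7 days at 37 °C, cells were ethanol-fixed and Giemsa-stained, and cytopathogenicity was assessed microscopically.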

In the next data set the test system is Sindbis virus. The experiment in a line: Antiviral activity against Sindbis virus infected in African green monkey Vero cells assessed as inhibition of virus-induced cytopathicity. Type of data set: functional, organism-based.
Data set [4] deals with Respiratory syncytial virus. The data set can be described thus: Antiviral activity against Respiratory syncytial virus infected in human HeLa cells assessed as inhibition of virus-induced cytopathicity. The class given is functional, organism-based.
Data set [5] relates to Coxsackievirus B4. The experiment in a line: Antiviral activity against Coxsackievirus B4 infected in human HeLa cells assessed as inhibition of virus-induced cytopathicity. The class given is functional, organism-based. Particulars: Enterovirus B. The method in brief:
(§3)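 Confluent cell monolayers in 96-well plates inoculated with 100 CCID50 of virus alongside 5-fold serial dilutions of compound. Cytopathicity scored once it was complete in untreated infected controls.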

The subject of another data set is Punta Toro virus. The data set can be described thus: Antiviral activity against Punta Toro virus infected in African green monkey Vero cells assessed as inhibition of virus-induced cytopathicity. Type of data set: functional, organism-based.
Data set [6] deals with Human immunodeficiency virus 1. The data set can be described thus: Antiviral activity against HIV-1 3B infected in human CEM cells assessed as inhibition of virus-induced giant cell formation after 4 days by microscopic analysis. The class given is functional, organism-based. Particulars: Human immunodeficiency virus 1, 3B, CCRF-CEM, 96 h. Put shortly: (§4)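 CEM cells (~3 × 10^5 cells per cm3) were infected with 100 CCID50 of virus per mL and seeded into wells containing compound dilutions. After 4 days at 37 °C, giant cell formation was examined microscopically.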

The test system of data set [7] is Human alphaherpesvirus 3. The data set can be described thus: Antiviral activity against thymidine kinase-deficient Varicella-zoster virus 07-1 infected in human HEL cells assessed as reduction of viral plaque formation after 5 days. Type of data set: functional, organism-based. Particulars: Human alphaherpesvirus 3, 07-1, HEL, 120 h. Put shortly: as §1
Data set [8] relates to Human betaherpesvirus 5. The experiment in a line: Antiviral activity against human cytomegalovirus AD169 infected in human HEL cells assessed as inhibition of virus-induced cytopathicity after 7 days by Giemsa staining-based microscopic analysis. The class given is functional, organism-based. Particulars: Human betaherpesvirus 5, AD169, HEL, 168 h. The method in brief:
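Confluent HEL fibroblasts infected with HCMV AD-169 or Davis at 100 PFU/well for 2 h, then residual virus removed. Medium with graded compound concentrations added, in duplicate. After 7 days at 37 °C, cells ethanol-fixed and Giemsa-stained, and cytopathogenicity read microscopically. EC50 taken from plots of % cytopathogenicity versus concentration.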

The subject of data set [9] is Human alphaherpesvirus 1. The data set can be described thus: Antiviral activity against thymidine kinase-deficient Herpes simplex virus type 1 infected in human HEL cells assessed as inhibition of virus-induced cytopathicity. The class given is functional, organism-based. Particulars: Human alphaherpesvirus 1, HEL.
A further data set deals with Human respirovirus 3. The experiment in a line: Antiviral activity against Parainfluenza virus 3 infected in African green monkey Vero cells assessed as inhibition of virus-induced cytopathicity. The class given is functional, organism-based. The following applies: Human respirovirus 3, Vero. The method in brief:
as §3

Another data set has as its system Human alphaherpesvirus 2. The data set can be described thus: Antiviral activity against Herpes simplex virus type 2 G infected in human HEL cells assessed as inhibition of virus-induced cytopathicity. The class given is functional, organism-based. Particulars: Human alphaherpesvirus 2, strain G.
Data set [10] can be described thus: Cytotoxicity against human HeLa cells assessed as concentration required to cause microscopically visible alternation of cell morphology. Type of data set: cell-based. Put shortly: as §2
The next data set deals with Influenza A virus. The data set can be described thus: Antiviral activity against Influenza A virus H1N1 infected in MDCK cells assessed as inhibition of virus-induced cytopathicity. The class given is functional, organism-based.
Data set [11] can be described thus: Cytotoxicity against MDCK cells assessed as concentration required to cause microscopically visible alternation of cell morphology. The class given is cell-based, Canis lupus familiaris. The following applies: dog. The method in brief: as §2
The subject of data set [12] is Human immunodeficiency virus 2. The experiment in a line: Antiviral activity against HIV-2 ROD infected in human CEM cells assessed as inhibition of virus-induced giant cell formation after 4 days by microscopic analysis. The class given is functional, organism-based. The following applies: Human immunodeficiency virus 2, ISOLATE ROD, CCRF-CEM, 96 h. The method in brief: as §4

Data set [13] concerns Coxsackievirus B4. The data set can be described thus: Antiviral activity against Coxsackievirus B4 infected in African green monkey Vero cells assessed as inhibition of virus-induced cytopathicity. Type of data set: functional, organism-based. The following applies: Enterovirus B.
In data set [14] the test system is Human alphaherpesvirus 1. The data set can be described thus: Antiviral activity against Herpes simplex virus type 1 KOS infected in human HEL cells assessed as inhibition of virus-induced cytopathicity. Type of data set: functional, organism-based. Particulars: Human alphaherpesvirus 1, KOS.
Data set [15] can be described thus: Cytotoxicity against human HEL cells assessed as concentration required to cause microscopically visible alternation of cell morphology. The class given is cell-based. The method in brief: as §2
The next data set has as its system Influenza A virus H3N2. The experiment in a line: Antiviral activity against Influenza A virus H3N2 infected in MDCK cells assessed as inhibition of virus-induced cytopathicity. Type of data set: functional, organism-based.
The test system of the next data set is Influenza B virus. The experiment in a line: Antiviral activity against Influenza B virus infected in MDCK cells assessed as inhibition of virus-induced cytopathicity. The class given is functional, organism-based.
Data set [16] concerns Mammalian orthoreovirus 1. The data set can be described thus: Antiviral activity against Reovirus 1 infected in African green monkey Vero cells assessed as inhibition of virus-induced cytopathicity. The following applies: Mammalian orthoreovirus 1, Vero. The class given is functional, cell-based.
The test system of data set [17] is Vesicular stomatitis virus. The data set can be described thus: Antiviral activity against Vesicular stomatitis virus infected in human HEL cells assessed as inhibition of virus-induced cytopathicity. Type of data set: functional, organism-based.
The test system of data set [18] is Vesicular stomatitis virus. The data set can be described thus: Antiviral activity against Vesicular stomatitis virus infected in human HeLa cells assessed as inhibition of virus-induced cytopathicity. Type of data set: functional, organism-based.

Bounds are passed on as bounds.

The EC50 is the concentration that produces a half-maximal response. As for `O=c1[nH]c(=O)n(C2C=CC(O)C2)cc1-c1cccs1` (stereo unspecified), the EC50 in the data set with Human alphaherpesvirus 3 [1] was 1.6 µM; with Vaccinia virus it was over 4 µM; in the data set with Human betaherpesvirus 5 [3], 1.8 µM; in the data set with Sindbis virus it was over 4 µM; in [4], over 4 µM; with Coxsackievirus B4 [5] it was over 4 µM. Moreover, the EC50 with Punta Toro virus was over 4 µM; in data set [6], over 2 µM; in the data set with Human alphaherpesvirus 3 [7] it was 1.6 µM; with Human betaherpesvirus 5 [8], 1.8 µM; in the data set with Human alphaherpesvirus 1 [9], over 4 µM; in the data set with Human respirovirus 3, over 4 µM. Moreover, the EC50 in the data set with Human alphaherpesvirus 2 was over 4 µM; in the data set with Influenza A virus, over 0.8 µM; in data set [12], over 2 µM; in the data set on Coxsackievirus B4 [13] it was over 4 µM; with Human alphaherpesvirus 1 [14], over 4 µM; in the data set with Influenza A virus H3N2, over 0.8 µM. Moreover, the EC50 with Influenza B virus is over 0.8 µM; in data set [16] it was over 4 µM; in data set [17], over 4 µM; in data set [18] it was 4 µM. Besides, the MCC in data set [2] was 20 µM; in data set [10], 20 µM; in [11], 4 µM; in [15], at least 4 µM.
On to `O=c1[nH]c(=O)n(C2C=CC(O)C2)cc1-c1ccco1` (stereo unspecified), for which the EC50 was over 100 µM in the data set with Vaccinia virus; over 100 µM in [4]; over 100 µM in the data set on Coxsackievirus B4 [5]; 20 µM with Punta Toro virus; over 100 µM in data set [6]; over 100 µM in the data set with Human alphaherpesvirus 1 [9]. Besides, the EC50 with Human respirovirus 3 is over 100 µM; in the data set with Human alphaherpesvirus 2 it was over 100 µM; in data set [12] it was over 100 µM; in the data set with Coxsackievirus B4 [13] it was over 100 µM; with Human alphaherpesvirus 1 [14], over 100 µM; in data set [16], 100 µM. Further, the EC50 in data set [17] and in data set [18] was over 100 µM throughout. The MCC in data set [2], in data set [10] and in data set [15] was over 100 µM throughout.
`O=c1[nH]c(=O)n(C2C=CC(O)C2)cc1-c1cncs1` (stereo unspecified): the EC50 with Human alphaherpesvirus 3 [1] is 47 µM; with Vaccinia virus, over 100 µM; in the data set on Human betaherpesvirus 5 [3] it was over 20 µM; in the data set with Sindbis virus, over 100 µM; in data set [4], over 100 µM; with Coxsackievirus B4 [5], over 100 µM. Also, the half-maximal effective concentration (EC50) in the data set on Punta Toro virus was over 100 µM; in data set [6], over 50 µM; in the data set on Human alphaherpesvirus 3 [7], 47 µM; with Human betaherpesvirus 5 [8] it was over 20 µM; in the data set with Human alphaherpesvirus 1 [9], over 100 µM; in the data set with Human respirovirus 3, over 100 µM. Moreover, the EC50 in the data set with Human alphaherpesvirus 2 is over 100 µM; with Influenza A virus, over 20 µM; in data set [12] it was over 50 µM; in the data set with Coxsackievirus B4 [13], over 100 µM; in the data set with Human alphaherpesvirus 1 [14], over 100 µM; in the data set on Influenza A virus H3N2, over 20 µM. Further, the EC50 is over 20 µM in the data set with Influenza B virus, over 100 µM in data set [16], over 100 µM in data set [17] and over 100 µM in data set [18]. In addition, the MCC in [2] was over 100 µM; in data set [10] it was over 100 µM; in data set [11] it was 100 µM; in data set [15] it was at least 100 µM.
For `NC(=O)c1ncn([C@@H]2O[C@H](CO)[C@@H](O)[C@H]2O)n1` [RIBAVIRIN], the EC50 in the data set with Vaccinia virus was over 250 µM; with Sindbis virus it was over 250 µM; in data set [6], over 50 µM; with Human alphaherpesvirus 2, over 250 µM; in data set [12], over 50 µM; in the data set with Coxsackievirus B4 [13] it was over 250 µM. The EC50 (in the data set with Human alphaherpesvirus 1 [14]; in data set [16]) was over 250 µM each time. In addition, the MCC in data set [2] is over 250 µM; in [10] it was over 250 µM; in data set [11], over 100 µM; in data set [15], over 250 µM.
